# Test results published in PubChem BioAssay.
# Calls of active or inactive are those of the source.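 Rule for the calls, unless noted: active = Her2 level under about 52% in both replicate screens, with viability over 70% of control (limit read from the data); inconclusive = Her2 under the limit in one screen only, or viability under 70%; inactive = Her2 level above the set limit.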
# Legend:
# [1] = Her2 expression decrease, cell viability multiplex – SKBR3 breast tumor cells, AlphaScreen, ATP viability, primary screen (AID 461); conditions: SKBR3 Her2 protein level, 18-24 h, measured here: SKBR3 viability, ATP luminescence, at 10 µM;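 for Her2 level: lower value means less Her2 protein in the cells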;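 for viability: percent of carrier control wells set as 100% viability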
# [2] = target: Receptor tyrosine-protein kinase erbB-2 (Homo sapiens) (UniProt P04626); experiment: as above; conditions: 18-24 h, at 10 µM, stronger effect = lower value
# [3] = reduced viability of SK-BR-3 breast cancer cells – cell-based, 24 h, human, pilot screen (AID 572;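 active = viability at or below 10% of carrier control in both of two separate runs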;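 note: compound exposure lasted between 18 and 24 h rather than exactly 24 h; 100% = carrier-treated control wells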); conditions: SK-BR-3 viability, CellTiter-Glo luminescence, at 10 µM, stronger effect = lower value
# [4] = HUVEC growth inhibition – cell-based, human, primary screen (AID 575;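 active = viability at or below 30% in both replicate assays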;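 note: 100% = median of untreated cell wells with 0.1% DMSO on each plate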); conditions: HUVEC proliferation, CellTiter-Glo luminescence, 72 h; at 10 µM; stronger effect = lower value
# Procedure, shortened: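 Material: primary human umbilical vein endothelial cells / Schedule: 72 h exposure, 37 °C, 5% CO2, 30 min RT equilibration / Signal: ATP-based CellTiter-Glo luminescent read / Read-out basis: percent of median DMSO-control luminescence / Control set: 32 DMSO-only cell-control wells (high), 32 MePR drug-control wells (low) per plate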
# [5] = H69AR cell proliferation blockers – human, duplicate replicates, primary screen (AID 580;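 active = viability at or under a set limit in both replicates, limit being median viability minus 3 SD, cut at about 48% in these data, passing the limit was not always enough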;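 note: 100% = mean luminescence of untreated wells and 0% = no signal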); conditions: H69AR lung tumor cells viability, ATP luminescence, 72 h; at 10 µM; stronger effect = lower value
# [6] = MRP1 drug-resistance reversers in H69AR cells – cell-based, doxorubicin co-treatment, pilot screen (AID 601;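 active = viability loss from added drug above about 55%, and viability with drug at most 40%, in both replicates, limit read from the data, passing the limit was not always enough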); conditions: CellTiter-Glo, 72 h, at 10 µM; for differential viability (reversal): stronger effect = higher value
# [7] = yeast transport mutant growth inhibition pilot in 384-well plates, post-Golgi transport modulator project (AID 636; in the data active = inhibition above about 31%); conditions: absorbance 615 nm, about 18 h, stronger effect = higher value
# [8] = growth suppression of yeast trafficking mutant, preliminary HTS, modulators of trafficking downstream of Golgi apparatus project, 1536-format plate, OD 615 nm (AID 637; in the data active = inhibition above about 30%); conditions: yeast transport mutant growth, absorbance 615 nm, 18 h; stronger effect = higher value
# [9] = H69AR cells + 2 uM doxorubicin, measured here: viability with 2 uM doxorubicin, stronger effect = lower value
# [10] = H69AR cells, compound alone cytotoxicity
# Sequence of Receptor tyrosine-protein kinase erbB-2 (Homo sapiens) (P04626 whole entry, looked up): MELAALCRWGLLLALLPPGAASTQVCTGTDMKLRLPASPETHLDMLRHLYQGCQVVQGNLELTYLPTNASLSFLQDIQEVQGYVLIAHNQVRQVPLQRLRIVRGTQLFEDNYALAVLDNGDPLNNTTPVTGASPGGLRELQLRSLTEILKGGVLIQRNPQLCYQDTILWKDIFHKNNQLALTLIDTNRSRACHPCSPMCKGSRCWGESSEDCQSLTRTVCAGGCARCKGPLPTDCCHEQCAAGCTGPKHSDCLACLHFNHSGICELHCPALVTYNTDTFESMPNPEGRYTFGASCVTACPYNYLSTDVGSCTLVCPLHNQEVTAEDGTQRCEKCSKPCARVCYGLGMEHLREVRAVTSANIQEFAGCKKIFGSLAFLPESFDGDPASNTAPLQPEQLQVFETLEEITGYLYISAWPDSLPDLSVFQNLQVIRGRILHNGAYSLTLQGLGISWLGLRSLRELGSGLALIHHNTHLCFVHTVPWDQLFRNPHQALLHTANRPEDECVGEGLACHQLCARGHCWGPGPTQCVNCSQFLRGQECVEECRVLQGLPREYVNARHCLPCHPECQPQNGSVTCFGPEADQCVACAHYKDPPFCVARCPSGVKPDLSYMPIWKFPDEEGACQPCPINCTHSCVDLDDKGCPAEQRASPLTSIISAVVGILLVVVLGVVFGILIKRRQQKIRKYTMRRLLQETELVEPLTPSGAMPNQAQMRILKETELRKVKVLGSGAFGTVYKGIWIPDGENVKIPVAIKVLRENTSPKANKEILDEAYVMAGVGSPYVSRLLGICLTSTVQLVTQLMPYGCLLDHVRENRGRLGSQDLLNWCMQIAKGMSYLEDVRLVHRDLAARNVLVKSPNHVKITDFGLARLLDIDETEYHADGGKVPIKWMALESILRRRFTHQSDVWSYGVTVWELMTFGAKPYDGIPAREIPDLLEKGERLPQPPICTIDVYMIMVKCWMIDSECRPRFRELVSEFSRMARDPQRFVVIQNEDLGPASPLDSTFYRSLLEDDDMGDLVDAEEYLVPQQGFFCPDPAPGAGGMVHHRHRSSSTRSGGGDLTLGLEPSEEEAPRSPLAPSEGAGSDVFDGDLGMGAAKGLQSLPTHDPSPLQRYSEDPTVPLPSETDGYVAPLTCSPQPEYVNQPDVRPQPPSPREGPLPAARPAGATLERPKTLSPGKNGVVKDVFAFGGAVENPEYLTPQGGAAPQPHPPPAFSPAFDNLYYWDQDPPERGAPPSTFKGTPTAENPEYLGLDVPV
SMILES,viability [1],Her2 level [2],viability [3],viability [4],viability [5],differential viability (reversal) ([6]; H69AR cells + 2 uM doxorubicin),"viability [6, 9]","viability [6, 10]",inhibition [7],inhibition [8]
CC(c1nnc(SCC(=O)Nc2sccc2C#N)n1-c1ccc(Cl)cc1)N(C)C (stereo not given),103%,74% (inactive),103% (inactive),91.8% (inactive),75.4% (inactive),-5.88% (inactive),81.2%,75.4%,-3.68% (inactive),0.79% (inactive)
S=c1[nH]nc(Cc2ccccc2)n1-c1ccccc1,108%,112% (inactive),108% (inactive),113% (inactive),92.9% (inactive),6.14% (inactive),86.7%,92.9%,-4.1% (inactive),-6.33% (inactive)
O=C(O)CN(c1ccccc1)C1SC(=O)NC1=O (stereo not given),85.5%,87.5% (inactive),85.5% (inactive),98.5% (inactive),86.8% (inactive),3.04% (inactive),83.8%,86.8%,-4.93% (inactive),2.79% (inactive)
COc1ccc(CC(=O)OCC(=O)NC(=O)NC2CCCCC2)cc1,96.5%,94% (inactive),96.5% (inactive),100% (inactive),92.4% (inactive),-0.595% (inactive),93%,92.4%,-5.13% (inactive),-0.73% (inactive)
Clc1ccc(Cc2nn3c(-c4ccncc4)nnc3s2)cc1,99.5%,107% (inactive),99.5% (inactive),101% (inactive),96.9% (inactive),-0.11% (inactive),97%,96.9%,-1.05% (inactive),15.4% (inactive)
COC(=O)C1=C(C)NC(C)=C(C(=O)OC)C1c1cc2cc(C)ccc2[nH]c1=O,103%,66% (inactive),103% (inactive),84.6% (inactive),79.4% (inactive),6.74% (inactive),72.6%,79.4%,-3.29% (inactive),3.45% (inactive)
COc1ccccc1NC(=O)c1ccc(COc2ccccc2OC)o1,95.5%,97% (inactive),95.5% (inactive),87.6% (inactive),97.2% (inactive),5.99% (inactive),91.3%,97.2%,-6.27% (inactive),0% (inactive)
O=C(Nc1ccc(Cc2ccc(NC(=O)N3CCOCC3)cc2)cc1)N1CCOCC1,97%,94% (inactive),97% (inactive),90.1% (inactive),98.5% (inactive),15.7% (inactive),82.8%,98.5%,-4.87% (inactive),-1.17% (inactive)
COCn1c(COc2ccccc2)nc2ccccc21,86.5%,94% (inactive),86.5% (inactive),107% (inactive),82.6% (inactive),-2.19% (inactive),84.8%,82.6%,-9.32% (inactive),-2.67% (inactive)
O=C(CSc1nnc(CNC(=O)c2cccs2)o1)NC1CCCC1,102%,100% (inactive),102% (inactive),102% (inactive),82.4% (inactive),-0.76% (inactive),83.2%,82.4%,-0.26% (inactive),-1.17% (inactive)
COc1cccc(CN2CCN(C(=O)c3ccco3)CC2)c1OC,112%,90% (inactive),112% (inactive),118% (inactive),103% (inactive),6.7% (inactive),96.5%,103%,-5.14% (inactive),0.95% (inactive)
CCOC(=O)c1cccc(NC(=O)c2ccco2)c1,95.5%,92.5% (inactive),95.5% (inactive),114% (inactive),91.9% (inactive),3.72% (inactive),88.1%,91.9%,-0.77% (inactive),-1.17% (inactive)
Nn1c(SCc2csc(-c3ccccc3)n2)nnc1-c1cccs1,83%,82.5% (inactive),83% (inactive),85.2% (inactive),97.3% (inactive),6.11% (inactive),91.2%,97.3%,-9.05% (inactive),5.25% (inactive)
COCCn1c(=O)[nH]c2cc(C(=O)NCc3cccnc3)ccc2c1=O,89.5%,88.5% (inactive),89.5% (inactive),107% (inactive),97.9% (inactive),4.27% (inactive),93.6%,97.9%,-7.57% (inactive),1.17% (inactive)
O=C(Nc1ccc(Br)cc1F)c1sccc1-n1cccc1,87.5%,72.5% (inactive),87.5% (inactive),93.5% (inactive),83.1% (inactive),1.42% (inactive),81.7%,83.1%,-5.66% (inactive),-8.67% (inactive)
CCCCN(C)Cc1c(C)[nH]c2c(Cl)cccc2c1=O,84.5%,87% (inactive),84.5% (inactive),96% (inactive),90.6% (inactive),13.7% (inactive),76.9%,90.6%,-4.34% (inactive),-2.06% (inactive)

SMILES,viability [1],Her2 level [2],viability [3],viability [4],viability [5],differential viability (reversal) ([6]; H69AR cells + 2 uM doxorubicin),"viability [6, 9]","viability [6, 10]",inhibition [7],inhibition [8]
CCCC(=O)N=C1SC2CS(=O)(=O)CC2N1c1ccc(CC)cc1 (stereo not given),97.5%,80% (inactive),97.5% (inactive),83.2% (inactive),93.2% (inactive),7.88% (inactive),85.4%,93.2%,-5.33% (inactive),3.61% (inactive)
O=S(=O)(NCCc1ccccc1F)c1cccc(S(=O)(=O)N2CCOCC2)c1,87%,94.5% (inactive),87% (inactive),96.8% (inactive),97.5% (inactive),9.29% (inactive),88.2%,97.5%,-3.42% (inactive),3.77% (inactive)
CCC(C)NC(=O)c1ccccc1NC(=O)C(C)N(c1ccccc1)S(C)(=O)=O (stereo not given),93%,102% (inactive),93% (inactive),89.5% (inactive),94.5% (inactive),-7.6% (inactive),102%,94.5%,-4.19% (inactive),5.57% (inactive)
COc1cc2c(cc1OC)C(c1cc(OC)c(OC)c(OC)c1)NCC2 (stereo not given),95.5%,81% (inactive),95.5% (inactive),92.4% (inactive),91.9% (inactive),-0.03% (inactive),91.9%,91.9%,-3.95% (inactive),-0.97% (inactive)
CCOC(=O)C(C)n1cnc2c(nnn2Cc2ccc(C)cc2)c1=O (stereo not given),116%,95.5% (inactive),116% (inactive),104% (inactive),91.9% (inactive),3.18% (inactive),88.7%,91.9%,-9.73% (inactive),1.9% (inactive)
C=CCOc1cccc(C2/C(=C(\O)c3ccc(F)cc3)C(=O)C(=O)N2CCN(C)C)c1 (stereo not given),96.5%,97.5% (inactive),96.5% (inactive),98% (inactive),105% (inactive),10.4% (inactive),94.6%,105%,-2.11% (inactive),0.98% (inactive)
CCOc1cc(-c2nc3ccccn3c2NCC2CCCO2)ccc1O (stereo not given),69.5%,111% (inactive),69.5% (inactive),88.7% (inactive),40.7% (active),5.11% (inactive),35.6%,40.7%,4.27% (inactive),24% (inactive)
COc1cccc(C(=O)n2cnnc2N)c1OC,120%,88.5% (inactive),120% (inactive),89.2% (inactive),89.9% (inactive),6.76% (inactive),83.1%,89.9%,-5.6% (inactive),-3.49% (inactive)
Cc1cc(C)cc(-n2nnc(C(=O)NCc3ccco3)c2N)c1,101%,82% (inactive),101% (inactive),89.4% (inactive),88.5% (inactive),-4.65% (inactive),93.2%,88.5%,-0.14% (inactive),-4.92% (inactive)
COc1cccc(Cn2c(Oc3ccccc3)nc3c2c(=O)n(C)c(=O)n3C)c1,100%,104% (inactive),100% (inactive),72.7% (inactive),83.8% (inactive),3.32% (inactive),80.5%,83.8%,-0.13% (inactive),6.07% (inactive)
CCOC(=O)N1CCN(Cc2cc(=O)oc3ccc4ccccc4c23)CC1,91.5%,86% (inactive),91.5% (inactive),79.9% (inactive),87.3% (inactive),7.66% (inactive),79.6%,87.3%,-7.07% (inactive),2.86% (inactive)
COc1ccc(-c2cc(C(F)(F)F)nc(N3CCN(c4ccc(F)cc4)CC3)n2)cc1OC,78.5%,88% (inactive),78.5% (inactive),71.7% (inactive),85.5% (inactive),6.42% (inactive),79.1%,85.5%,-2.97% (inactive),13.9% (inactive)
CCN(CC)C(=O)c1sc(NC(=O)c2ccco2)c(C#N)c1C,99.5%,103% (inactive),99.5% (inactive),88% (inactive),79.3% (inactive),-7.3% (inactive),86.6%,79.3%,-4.74% (inactive),-7.26% (inactive)
COc1ccc(S(=O)(=O)CCC(=O)O)cc1,96.5%,83.5% (inactive),96.5% (inactive),93.7% (inactive),106% (inactive),10.3% (inactive),95.7%,106%,-4.05% (inactive),2.54% (inactive)
CCN(CCCNC(=O)C1CCN(S(=O)(=O)c2cccc3nonc23)CC1)Cc1ccccc1,89%,90% (inactive),89% (inactive),103% (inactive),92.9% (inactive),11.1% (inactive),81.8%,92.9%,-5.39% (inactive),2.5% (inactive)
